Compounds with a hit are over-represented: about 2.9% of the library has one in this group of screens.
TRPC4 agonist – TRPC4 (mouse) channel activation. Q9QUQ5. HEK293 TRPC4beta/mu-opioid, Fluo4 calcium fluorescence; stronger effect = higher value. B-score at 10 µM. hit rate 0.49% among 310,000. AID 2237;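 active = B-score above 5 SD of library B-scores, and initial fluorescence ratio not above library mean plus 5 SD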;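 also: positive B-score marks a calcium rise read as TRPC4 activation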
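Material: TRPC4beta and mu-opioid receptor HEK293 stable cells | Incubation: 45 min room-temperature Fluo4 loading, 110 s read | Detection: Kinetic Fluo4 calcium fluorescence | Measure: Integrated baseline-normalised fluorescence ratio, converted to per-well B score | Benchmarks: Low control buffer alone, high control maximal DAMGO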
TRPC4 potent – TRPC4 (mouse) allosteric potentiation; B-score at 10 µM; hit rate 0.42% among 310,000; AID 2227; Q9QUQ5; HEK293 TRPC4beta/mu-opioid, DAMGO EC20, Fluo-4 Ca2+ flux; stronger effect = higher value;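 active = B-score of calcium response area above 5 SD of library B-scores, with initial fluorescence ratio within 5 SD of library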;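 also: B-score of integrated fluorescence ratio over time as area under calcium response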
TRPC6 act – activators of mouse TRPC6 channel. Q61143. HEK293-TRPC6 membrane potential dye fluorescence; stronger effect = higher value. B-score at 10 µM. hit rate 0.13% among 310,000. AID 2550;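 active = B-score of the integrated fluorescence ratio above library mean plus 3 SD, and starting fluorescence ratio within library mean plus 5 SD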;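 also: higher score means more depolarization so channel activation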
TRPC4 inh – inhibitors of mouse TRPC4 channel; HEK293 TRPC4beta/mu-opioid, DAMGO-evoked Fluo4 calcium flux; stronger effect = lower value; B-score at 10 µM; hit rate 0.39% among 300,000; AID 2247;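 active = B-score over 3 SD under the library average, no early fluorescence shift, positive overall ratio signal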
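Material: HEK293 cells with stable TRPC4beta plus mu-opioid receptor expression; probe or stimulus: DAMGO in two steps, submaximal then maximal; technique: Fluo4 calcium fluorescence by kinetic imaging, 5 s 1 Hz baseline; measure: integrated fluorescence ratio relative to baseline, converted to per-well B score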
TRPC6 inhibitor – mouse TRPC6 channel inhibition; Q61143; HEK293-TRPC6, membrane potential dye, ACh-evoked depolarization; stronger effect = lower value; B-score at 10 µM; hit rate 1.1% among 310,000;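 active = B-score under library mean minus 3 SD, initial fluorescence not abnormally high, positive integrated signal ratio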;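 also: B-score derived from integrated fluorescence ratio over the kinetic read; more negative B-score means stronger inhibition of depolarization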
Kir21 inh – inhibitors of mouse Kir2.1 inward-rectifier potassium channel. P35561. B-score at 10 µM. hit rate 0.85% among 310,000. HEK293-Kir2.1, FluxOR thallium flux fluorescence; stronger effect = lower value;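 active = fluorescence ratio B-score at or below minus 3 SD of library scores, with starting-brightness B-score within 2 SD, cut at about -4.2 in these data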;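 also: channel flux triggered by added potassium and thallium sulfate stimulus; B-score of peak minus minimum fluorescence over baseline after thallium stimulus; more negative B-score means stronger Kir2.1 block with less thallium influx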
Target sequence (P35561 whole entry, looked up): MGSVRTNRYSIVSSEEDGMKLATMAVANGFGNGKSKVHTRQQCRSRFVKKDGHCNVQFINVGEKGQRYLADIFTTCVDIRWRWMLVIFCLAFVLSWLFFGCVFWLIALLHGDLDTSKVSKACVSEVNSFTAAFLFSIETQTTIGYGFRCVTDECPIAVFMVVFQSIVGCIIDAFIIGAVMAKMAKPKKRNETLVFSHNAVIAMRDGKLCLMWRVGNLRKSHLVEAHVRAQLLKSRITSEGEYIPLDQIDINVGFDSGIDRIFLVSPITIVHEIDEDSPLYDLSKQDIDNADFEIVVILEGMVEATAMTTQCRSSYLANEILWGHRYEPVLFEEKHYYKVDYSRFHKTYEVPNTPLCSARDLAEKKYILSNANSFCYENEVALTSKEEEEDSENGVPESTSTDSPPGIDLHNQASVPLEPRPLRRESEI
* marks the source's active call; other numbers are inactive results.

Screening Cc1ccc(-c2nnn(CC(=O)N(CCCO)C(C(=O)NC3CCCC3)c3ccc(F)cc3)n2)o1 (stereo not given) returned TRPC4 agonist inactive, TRPC4 potent inactive, TRPC6 act inactive, TRPC4 inh inactive, TRPC6 inhibitor inactive and Kir21 inh 0.2.
COc1cc(OC)c(C(=O)OCC(=O)NCCc2ccccc2)cc1OC was read as TRPC4 agonist inactive, TRPC4 potent inactive, TRPC6 act inactive, TRPC4 inh inactive, TRPC6 inhibitor inactive and Kir21 inh 0.32.
Screening O=S(=O)(O)c1ccc(N2N=C(c3ccccc3)CC2c2ccccc2)cc1 (stereo not given) returned TRPC4 agonist inactive, TRPC4 potent inactive, TRPC6 act inactive, TRPC4 inh inactive, TRPC6 inhibitor inactive and Kir21 inh 2.05.
`CCOCCSC1=C(C#N)C(c2cccs2)C(C(C)=O)=C(C)N1` (stereo not given) gave TRPC4 agonist inactive, TRPC4 potent inactive, TRPC6 act inactive, TRPC4 inh -6*, TRPC6 inhibitor inactive and Kir21 inh -0.05.
`C[n+]1c2n(c3ccccc31)N=C(c1ccc(-c3ccccc3)cc1)CS2` gave TRPC4 agonist inactive, TRPC4 potent inactive, TRPC6 act inactive, TRPC4 inh inactive, TRPC6 inhibitor inactive and Kir21 inh -2.91.
Screening COCCNC(=O)c1ccc(CS(=O)(=O)c2ccc(OC)cc2)o1 returned TRPC4 agonist inactive, TRPC4 potent inactive, TRPC6 act inactive, TRPC4 inh inactive, TRPC6 inhibitor inactive and Kir21 inh 0.07.
Screening CN(C)Cc1c(O)ccc2occ(C(=O)c3ccccc3)c12 returned TRPC4 agonist inactive, TRPC4 potent inactive, TRPC6 act inactive, TRPC4 inh inactive, TRPC6 inhibitor inactive and Kir21 inh -1.07.
Cc1nn(-c2nc3ccccc3n2Cc2ccccc2)c2c1C(=O)CC(C)(C)C2 was read as TRPC4 agonist inactive, TRPC4 potent inactive, TRPC6 act inactive, TRPC4 inh -6*, TRPC6 inhibitor inactive and Kir21 inh -0.69.
COc1ccccc1C(=O)C1CCCN(C(=O)c2ccccc2Cl)C1 (stereo not given) was read as TRPC4 agonist inactive, TRPC4 potent inactive, TRPC6 act inactive, TRPC4 inh inactive, TRPC6 inhibitor inactive and Kir21 inh 0.02.
COc1ccccc1CNCC(=O)NCc1ccc(C)cc1 was read as TRPC4 agonist inactive, TRPC4 potent inactive, TRPC6 act inactive, TRPC4 inh inactive, TRPC6 inhibitor inactive and Kir21 inh 2.15.
Cc1nc2c(Cl)cccc2c2c1CC(CBr)O2 (stereo not given) was read as TRPC4 agonist inactive, TRPC4 potent inactive, TRPC6 act inactive, TRPC4 inh inactive, TRPC6 inhibitor inactive and Kir21 inh -0.76.
For O=C1CSC(c2ccccc2Cl)N1 (stereo not given) the results were TRPC4 agonist inactive, TRPC4 potent inactive, TRPC6 act inactive, TRPC4 inh inactive, TRPC6 inhibitor inactive and Kir21 inh -0.23.
Screening Cc1onc(-c2ccccc2)c1CNC(=O)C1COc2ccccc2O1 (stereo not given) returned TRPC4 agonist inactive, TRPC4 potent inactive, TRPC6 act inactive, TRPC4 inh inactive, TRPC6 inhibitor inactive and Kir21 inh -5.43*.
COc1cccc(C(C[N+](=O)[O-])c2c(C)[nH]n(-c3ccccc3)c2=O)c1 (stereo not given) was read as TRPC4 agonist inactive, TRPC4 potent inactive, TRPC6 act inactive, TRPC4 inh inactive, TRPC6 inhibitor inactive and Kir21 inh -12.7*.
Screening NC(=O)c1nsc(C(=O)N(Cc2ccc(F)cc2)C(C(=O)NCC2CCCO2)c2ccc(F)cc2)c1N (stereo not given) returned TRPC4 agonist inactive, TRPC4 potent inactive, TRPC6 act inactive, TRPC4 inh -7*, TRPC6 inhibitor inactive and Kir21 inh -0.94.
CN(c1cccc(NC(=O)c2ccc(N(C)S(=O)(=O)c3ccccc3)cc2)c1)S(C)(=O)=O was read as TRPC4 agonist inactive, TRPC4 potent 11*, TRPC6 act inactive, TRPC4 inh inactive, TRPC6 inhibitor inactive and Kir21 inh 0.6.
Screening O=C(/C=C/c1ccccc1F)c1cccc([N+](=O)[O-])c1 returned TRPC4 agonist inactive, TRPC4 potent inactive, TRPC6 act inactive, TRPC4 inh inactive, TRPC6 inhibitor inactive and Kir21 inh -5.48*.
`COc1ccc(NC(=O)CNC(=O)Cn2cnc3sc4c(c3c2=O)CCCC4)cc1OC` gave TRPC4 agonist inactive, TRPC4 potent inactive, TRPC6 act inactive, TRPC4 inh inactive, TRPC6 inhibitor inactive and Kir21 inh -0.01.
Screening CCN1C(=NCCc2cccs2)N[C@@H](c2cccs2)C(C(=O)OC)=C1C returned TRPC4 agonist inactive, TRPC4 potent inactive, TRPC6 act inactive, TRPC4 inh inactive, TRPC6 inhibitor inactive and Kir21 inh -6.03*.
For COc1ccc(C(CNc2ncnc3sccc23)N(C)C)cc1OC (stereo not given) the results were TRPC4 agonist 45*, TRPC4 potent inactive, TRPC6 act inactive, TRPC4 inh inactive, TRPC6 inhibitor inactive and Kir21 inh -1.38.
S=C(NCc1ccco1)N1CCN(c2cccc(Cl)c2)CC1 was read as TRPC4 agonist inactive, TRPC4 potent inactive, TRPC6 act inactive, TRPC4 inh -5*, TRPC6 inhibitor inactive and Kir21 inh 0.18.
Screening Cc1ccnc(NS(=O)(=O)c2ccc(NC(=O)c3cc(-c4ccc(Br)cc4)nc4ccccc34)cc2)n1 returned TRPC4 agonist inactive, TRPC4 potent inactive, TRPC6 act inactive, TRPC4 inh inactive, TRPC6 inhibitor inactive and Kir21 inh 2.1.
`CC(=O)N1CCN(c2ccccc2NC(=O)c2ccc3ccccc3c2)CC1` gave TRPC4 agonist inactive, TRPC4 potent inactive, TRPC6 act inactive, TRPC4 inh -5*, TRPC6 inhibitor inactive and Kir21 inh -0.57.
`O=C1/C(=C/c2ccccc2Cl)SC(=S)N1CCCC(=O)N(CCO)c1ccccc1` gave TRPC4 agonist inactive, TRPC4 potent inactive, TRPC6 act inactive, TRPC4 inh -6*, TRPC6 inhibitor inactive and Kir21 inh -0.4.
Cc1noc(C)c1CSCC(=O)Nc1ccccc1N1CCCCC1 was read as TRPC4 agonist inactive, TRPC4 potent inactive, TRPC6 act inactive, TRPC4 inh inactive, TRPC6 inhibitor inactive and Kir21 inh -9.95*.
Screening C=CCNc1nnc(Cc2ccc(C(C)C)cc2)c(=O)[nH]1 returned TRPC4 agonist inactive, TRPC4 potent inactive, TRPC6 act inactive, TRPC4 inh inactive, TRPC6 inhibitor inactive and Kir21 inh 0.4.
For CN=C1c2cc3cc(OC)ccc3n2CCN1C the results were TRPC4 agonist inactive, TRPC4 potent inactive, TRPC6 act inactive, TRPC4 inh inactive, TRPC6 inhibitor inactive and Kir21 inh 0.57.

Assay outcomes as filed in PubChem.
